Test results: ChEMBL document CHEMBL1143958, “Synthesis of insecticidal fluorinated anthranilic diamides” (Bioorg Med Chem, 2008)

Key:
Myzus persicae [1] = assay: Insecticidal activity against Myzus persicae Sulzer in raddish plant assessed as mortality at 250 ppm by systemic plant assay; format: functional
Outline: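 Systemic-only (SYS) plant assay on Myzus persicae. Formulated compound applied directly to the soil, avoiding any direct contact with the aphids. Percent mortality recorded at 250 ppm.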

[2] = Lipophilicity, log P of the compound; format: physicochemical; details: octanol/water
Outline: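 Measured by reversed-phase HPLC on a C18 column at 40 °C, 1.0 mL/min. Gradient over 5 min from 99% 5 mM ammonium acetate pH 7 to 99% 5 mM ammonium acetate in acetonitrile. logP read from a calibration curve of retention times for compounds with known shake-flask octanol–water values.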

Aphis gossypii [3] = assay: Insecticidal activity against Aphis gossypii glover in cotton/melon plant; format: functional, organism-based
Outline: (§1)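 Combined contact/systemic (CON/SYS) plant assay. Test compound applied to give good foliar and soil coverage, so both contact and soil systemic exposure occur. Aphis gossypii on cotton plants; Myzus persicae on radish plants 12–15 days old, treated the same way. Run in triplicate, rates 3–5× apart where possible. Units dried 1 h, capped, held 6 days at 19–21 °C and 50–70% RH.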

Aphis gossypii [4] = assay: Insecticidal activity against Aphis gossypii glover in cotton/melon plant by combined contact/systemic plant assay; design: unit not given here
Myzus persicae [5] = assay: Insecticidal activity against Myzus persicae Sulzer in raddish plant; format: functional, organism-based; outline: as §1
Myzus persicae [6] = assay: Insecticidal activity against Myzus persicae Sulzer in raddish plant by combined contact/systemic plant assay; design: unit not given here
Myzus persicae [7] = assay: as above; design: unit not given here; remark: listed apart in the source
Aphis gossypii [8] = assay: Insecticidal activity against Aphis gossypii glover in cotton/melon plant by combined contact/systemic plant assay
Aphis gossypii [9] = assay: Insecticidal activity against Aphis gossypii glover in cotton/melon plant assessed as mortality at 2 ppm; format: functional; outline: as §1
Aphis gossypii [10] = assay: Insecticidal activity against Aphis gossypii glover in cotton/melon plant assessed as mortality at 50 ppm; format: functional; outline: as §1
Myzus persicae [11] = assay: Insecticidal activity against Myzus persicae Sulzer in raddish plant assessed as mortality at 250 ppm; format: functional; outline: as §1
Myzus persicae [12] = assay: Insecticidal activity against Myzus persicae Sulzer in raddish plant assessed as mortality at 50 ppm; format: functional; outline: as §1
Aphis gossypii [13] = assay: Insecticidal activity against Aphis gossypii glover in cotton plant assessed as mortality at 250 ppm; format: functional; outline: as §1
Myzus persicae [14] = assay: Insecticidal activity against Myzus persicae Sulzer in raddish plant assessed as mortality at 100 ppm; format: functional; outline: as §1
Aphis gossypii [15] = assay: Insecticidal activity against Aphis gossypii glover in cotton/melon plant assessed as mortality at 100 ppm; format: functional; outline: as §1

CNC(=O)c1cc(F)cc(Cl)c1NC(=O)c1cc(Br)nn1-c1ncccc1Cl
Activity (Myzus persicae [1]): 2% | logP [2]: 2.6 | EC50 (Aphis gossypii [3]): 2.5 ppm | EC50 upper 95% confidence limit (Aphis gossypii [4]): 4.7 | EC50 (Myzus persicae [5]): 7.8 ppm | EC50 upper 95% confidence limit (Myzus persicae [6]): 23.2 | EC50 lower 95% confidence limit (Myzus persicae [7]): 4 | EC50 lower 95% confidence limit (Aphis gossypii [8]): 1.1 ppm

CNC(=O)c1cc(Cl)cc(Cl)c1NC(=O)c1cc(Br)nn1-c1ncccc1F
Activity (Myzus persicae [1]): 29% | Activity (Aphis gossypii [9]): 89% | logP [2]: 2.7 | EC50 (Aphis gossypii [3]): < 2 ppm | EC50 (Myzus persicae [5]): 1.8 ppm

CNC(=O)c1cc(Cl)cc(C)c1NC(=O)c1cc(F)nn1-c1ncccc1Cl
EC50 (Aphis gossypii [3]): > 100 ppm | EC50 (Myzus persicae [5]): > 300 ppm

CNC(=O)c1cc(Cl)cc(Cl)c1NC(=O)c1cc(C(F)(F)F)nn1-c1ncccc1Cl
Activity (Myzus persicae [1]): 74% | EC50 (Aphis gossypii [3]): 2.1 ppm | EC50 upper 95% confidence limit (Aphis gossypii [4]): 3.5 | EC50 (Myzus persicae [5]): 3.4 ppm | EC50 upper 95% confidence limit (Myzus persicae [6]): 4.6 | EC50 lower 95% confidence limit (Myzus persicae [7]): 2.7 | EC50 lower 95% confidence limit (Aphis gossypii [8]): 1.4 ppm

CNC(=O)c1cc(F)cc(C)c1NC(=O)c1cc(C(F)(F)F)nn1-c1ncccc1Cl
Activity (Myzus persicae [1]): 8% | EC50 (Aphis gossypii [3]): 63.4 ppm | EC50 upper 95% confidence limit (Aphis gossypii [4]): 201 | EC50 (Myzus persicae [5]): 30.8 ppm | EC50 upper 95% confidence limit (Myzus persicae [6]): 84.3 | EC50 lower 95% confidence limit (Myzus persicae [7]): 6.7 | EC50 lower 95% confidence limit (Aphis gossypii [8]): 26 ppm

CNC(=O)c1cc(F)cc(Cl)c1NC(=O)c1cc(C(F)(F)F)nn1-c1ncccc1Cl
Activity (Myzus persicae [1]): 100% | EC50 (Aphis gossypii [3]): 5.5 ppm | EC50 upper 95% confidence limit (Aphis gossypii [4]): 8.1 | EC50 (Myzus persicae [5]): 9.2 ppm | EC50 upper 95% confidence limit (Myzus persicae [6]): 12.9 | EC50 lower 95% confidence limit (Myzus persicae [7]): 7.2 | EC50 lower 95% confidence limit (Aphis gossypii [8]): 4 ppm

CNC(=O)c1cc(Cl)cc(F)c1NC(=O)c1cc(Br)nn1-c1ncccc1Cl
logP [2]: 2.9 | EC50 (Aphis gossypii [3]): 5.5 ppm | EC50 upper 95% confidence limit (Aphis gossypii [4]): 9.5 | EC50 (Myzus persicae [5]): > 300 ppm | EC50 lower 95% confidence limit (Aphis gossypii [8]): 3 ppm

CNC(=O)c1cc(Cl)cc(C)c1NC(=O)c1cc(Br)nn1-c1ncccc1F
Activity (Myzus persicae [1]): 29% | EC50 (Aphis gossypii [3]): 3.7 ppm | EC50 upper 95% confidence limit (Aphis gossypii [4]): 6.4 | EC50 (Myzus persicae [5]): 11.3 ppm | EC50 upper 95% confidence limit (Myzus persicae [6]): 15.2 | EC50 lower 95% confidence limit (Myzus persicae [7]): 8.7 | EC50 lower 95% confidence limit (Aphis gossypii [8]): 2 ppm

CNC(=O)c1cc(F)cc(C)c1NC(=O)c1cc(Br)nn1-c1ncccc1Cl
Activity (Myzus persicae [1]): <80% | EC50 (Aphis gossypii [3]): 11.3 ppm | EC50 upper 95% confidence limit (Aphis gossypii [4]): 18.5 | EC50 (Myzus persicae [5]): > 300 ppm | EC50 lower 95% confidence limit (Aphis gossypii [8]): 7.2 ppm

O=[N+]([O-])/N=C1\NCCN1Cc1ccc(Cl)nc1 [IMIDACLOPRID]
EC50 (Aphis gossypii [3]): 0.4 ppm | EC50 (Myzus persicae [5]): 0.3 ppm

CNC(=O)c1cc(Cl)cc(Cl)c1NC(=O)c1cc(Br)nn1-c1ncccc1Cl
Activity (Myzus persicae [1]): 22% | logP [2]: 3 | EC50 (Aphis gossypii [3]): 1.6 ppm | EC50 upper 95% confidence limit (Aphis gossypii [4]): 2.4 | EC50 (Myzus persicae [5]): 2.1 ppm | EC50 upper 95% confidence limit (Myzus persicae [6]): 3.2 | EC50 lower 95% confidence limit (Myzus persicae [7]): 1.4 | EC50 lower 95% confidence limit (Aphis gossypii [8]): 0.9 ppm

CNC(=O)c1cc(F)cc(F)c1NC(=O)c1cc(Br)nn1-c1ncccc1Cl
Activity (Myzus persicae [1]): 14% | EC50 (Aphis gossypii [3]): < 50 ppm | Activity (Aphis gossypii [10]): 85% | EC50 (Myzus persicae [5]): < 250 ppm

CNC(=O)c1cc(Cl)cc(Cl)c1NC(=O)c1cc(F)nn1-c1ncccc1Cl
Activity (Myzus persicae [1]): 2% | logP [2]: 2.6 | EC50 (Aphis gossypii [3]): 6.2 ppm | EC50 upper 95% confidence limit (Aphis gossypii [4]): 8.9 | EC50 (Myzus persicae [5]): 20.6 ppm | EC50 upper 95% confidence limit (Myzus persicae [6]): 26.8 | EC50 lower 95% confidence limit (Myzus persicae [7]): 15.9 | EC50 lower 95% confidence limit (Aphis gossypii [8]): 4.4 ppm

CNC(=O)c1cc(F)cc(F)c1NC(=O)c1cc(F)nn1-c1ncccc1Cl
EC50 (Aphis gossypii [3]): < 250 ppm | Activity (Myzus persicae [11]): 100% | EC50 (Myzus persicae [5]): < 250 ppm | Activity (Myzus persicae [12]): 80% | Activity (Aphis gossypii [13]): 70%

CNC(=O)c1cc(Cl)cc(Cl)c1NC(=O)c1cc(C(F)(F)F)nn1-c1ncccc1F
Activity (Myzus persicae [1]): 58% | EC50 (Aphis gossypii [3]): 9.1 ppm | EC50 upper 95% confidence limit (Aphis gossypii [4]): 16.3 | EC50 (Myzus persicae [5]): 3.4 ppm | EC50 upper 95% confidence limit (Myzus persicae [6]): 7 | EC50 lower 95% confidence limit (Myzus persicae [7]): 1.5 | EC50 lower 95% confidence limit (Aphis gossypii [8]): 5.8 ppm

CNC(=O)c1cc(Cl)cc(C)c1NC(=O)c1cc(Br)nn1-c1ncccc1Cl [CHLORANTRANILIPROLE]
Activity (Myzus persicae [1]): 12% | logP [2]: 3 | EC50 (Aphis gossypii [3]): 3.1 ppm | EC50 (Myzus persicae [5]): 12.4 ppm

CNC(=O)c1cc(F)cc(Cl)c1NC(=O)c1cc(F)nn1-c1ncccc1Cl
EC50 (Aphis gossypii [3]): < 100 ppm | EC50 (Myzus persicae [5]): < 100 ppm | Activity (Myzus persicae [14]): 65% | Activity (Aphis gossypii [15]): 89%
